Assay results reported in ChEMBL document CHEMBL1817561, “5a-Carba-β-D-glucopyranose derivatives as novel sodium-dependent glucose cotransporter 2 (SGLT2) inhibitors for the treatment of type 2 diabetes” (Bioorg Med Chem, 2011).
The source made the active and inactive calls. No cut-off for these calls is given here.

Tests used:
[1] = target: T1, Sodium/glucose cotransporter 2 (Homo sapiens, UniProt P31639); assay: Inhibition of human SGLT2 expressed in CHO cells assessed as [14C]AMG uptake after 45 mins; format: cell-based
T1 sequence (P31639 whole entry): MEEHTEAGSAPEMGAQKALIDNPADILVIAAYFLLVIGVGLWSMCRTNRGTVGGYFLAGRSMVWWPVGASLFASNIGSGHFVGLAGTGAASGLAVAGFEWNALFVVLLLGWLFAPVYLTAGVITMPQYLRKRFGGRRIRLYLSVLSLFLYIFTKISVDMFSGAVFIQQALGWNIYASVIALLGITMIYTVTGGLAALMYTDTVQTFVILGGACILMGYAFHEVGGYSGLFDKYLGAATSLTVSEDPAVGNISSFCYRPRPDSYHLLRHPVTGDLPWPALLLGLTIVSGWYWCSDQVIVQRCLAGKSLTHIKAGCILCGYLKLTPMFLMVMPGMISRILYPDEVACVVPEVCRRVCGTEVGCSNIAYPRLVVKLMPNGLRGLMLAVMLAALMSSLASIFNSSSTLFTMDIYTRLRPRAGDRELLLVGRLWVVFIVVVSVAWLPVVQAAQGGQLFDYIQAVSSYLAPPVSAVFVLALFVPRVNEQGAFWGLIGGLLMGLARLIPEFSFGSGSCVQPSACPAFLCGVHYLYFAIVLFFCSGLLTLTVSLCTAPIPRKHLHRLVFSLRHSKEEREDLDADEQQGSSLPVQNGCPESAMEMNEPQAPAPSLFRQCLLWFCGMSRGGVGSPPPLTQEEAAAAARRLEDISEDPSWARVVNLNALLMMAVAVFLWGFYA
Procedure, shortened: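 Cells incubated 45 min in reaction buffer with compound plus 1 mM AMG containing [14C]AMG; uptake read as radioactivity in cell lysates. IC50 from four-parameter logistic curve fit; means of multiple independent experiments, with phlorizin and reference standard included in every run.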

Mus musculus = assay: Antidiabetic activity in db/db mouse assessed as reduction of blood glucose level at 100 mg/kg, po after 8 hrs by hexokinase method; format: functional, organism-based; design: dose 100 mg/kg
Procedure, shortened: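 Male db/db mice on regular chow; single oral gavage dose of 100 mg/kg as homogeneous suspension in 0.5% carboxymethylcellulose sodium. Blood sampled before dosing and at 1, 2, 4, 6, 8, 10 and 24 h; glucose measured by hexokinase method.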

C=Cc1ccc(Cc2ccccc2O[C@@H]2C[C@H](CO)[C@@H](O)[C@H](O)[C@H]2O)cc1
IC50 [1]: 29 nM

OC[C@H]1C[C@@H](Oc2ccccc2Cc2ccc(C(F)(F)F)cc2)[C@H](O)[C@@H](O)[C@@H]1O
IC50 [1]: 120 nM

CSc1ccc(Cc2ccccc2O[C@@H]2C[C@H](CO)[C@@H](O)[C@H](O)[C@H]2O)cc1
IC50 [1]: 19 nM

COc1ccc(Cc2ccccc2O[C@@H]2C[C@H](CO)[C@@H](O)[C@H](O)[C@H]2O)cc1
IC50 [1]: 42 nM | Activity (Mus musculus): Active

COc1ccc(Cc2ccccc2O[C@@H]2O[C@H](CO)[C@@H](O)[C@H](O)[C@H]2O)cc1 [SERGLIFLOZIN A]
IC50 [1]: 4.8 nM

OC[C@H]1C[C@@H](Oc2ccccc2Cc2ccc(Cl)cc2)[C@H](O)[C@@H](O)[C@@H]1O
IC50 [1]: 150 nM

CCOC(=O)OC[C@H]1O[C@@H](Oc2ccccc2Cc2ccc(OC)cc2)[C@H](O)[C@@H](O)[C@@H]1O [SERGLIFLOZIN ETABONATE]
IC50 [1]: 260 nM | Activity (Mus musculus): Active

OC[C@H]1C[C@@H](Oc2ccccc2Cc2ccccc2)[C@H](O)[C@@H](O)[C@@H]1O
IC50 [1]: 690 nM

OC[C@H]1C[C@@H](Oc2ccccc2Cc2ccc(O)cc2)[C@H](O)[C@@H](O)[C@@H]1O
IC50 [1]: 290 nM

OC[C@H]1C[C@@H](Oc2ccccc2Cc2ccc(C3CC3)cc2)[C@H](O)[C@@H](O)[C@@H]1O
IC50 [1]: 11 nM

Cc1ccc(Cc2ccccc2O[C@@H]2C[C@H](CO)[C@@H](O)[C@H](O)[C@H]2O)cc1
IC50 [1]: 59 nM

CC(C)c1ccc(Cc2ccccc2O[C@@H]2C[C@H](CO)[C@@H](O)[C@H](O)[C@H]2O)cc1
IC50 [1]: 150 nM

CCOc1ccc(Cc2ccccc2O[C@@H]2C[C@H](CO)[C@@H](O)[C@H](O)[C@H]2O)cc1
IC50 [1]: 110 nM

CCCc1ccc(Cc2ccccc2O[C@@H]2C[C@H](CO)[C@@H](O)[C@H](O)[C@H]2O)cc1
IC50 [1]: 120 nM

CCc1ccc(Cc2ccccc2O[C@@H]2C[C@H](CO)[C@@H](O)[C@H](O)[C@H]2O)cc1
IC50 [1]: 28 nM

OC[C@H]1C[C@@H](Oc2ccccc2Cc2ccc(F)cc2)[C@H](O)[C@@H](O)[C@@H]1O
IC50 [1]: 630 nM
